Assay type in all cases: functional, cell-based
Test [1] concerns the target T1, Melatonin receptor type 1B (Homo sapiens) (UniProt P49286).
T1 sequence (whole entry): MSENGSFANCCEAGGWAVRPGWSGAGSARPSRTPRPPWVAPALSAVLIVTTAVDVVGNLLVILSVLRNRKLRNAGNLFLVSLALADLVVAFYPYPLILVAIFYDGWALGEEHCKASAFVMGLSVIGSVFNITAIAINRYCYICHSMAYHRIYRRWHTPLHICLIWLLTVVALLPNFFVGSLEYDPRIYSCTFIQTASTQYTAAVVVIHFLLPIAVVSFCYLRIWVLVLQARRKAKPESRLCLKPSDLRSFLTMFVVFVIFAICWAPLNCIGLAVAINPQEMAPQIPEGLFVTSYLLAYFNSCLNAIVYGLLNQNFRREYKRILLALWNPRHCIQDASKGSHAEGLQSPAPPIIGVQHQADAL
The experiment in a line: Agonist activity at MT2 receptor (unknown origin) expressed in HEK293 cells at 0.5 mM by Fluo-8 dye-based calcium assay relative to control. The method, boiled down: (§1)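 HEK293 cells grown at 37 °C, 5% CO2 in DMEM with 10% FBS and G418 (400 μg/mL). Seeded at 4 × 10⁴/well on Matrigel-coated plates and grown 24 h. Loaded with Fluo-8 calcium dye for 1 h. Compounds were dissolved in DMSO and diluted in HBSS, then added automatically. Fluorescence was read at room temperature (ex 485 nm, em 525 nm, cut-off 515 nm). Agonistic rate was measured at 0.5 mM.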

Test [2] deals with T2, Melatonin receptor type 1A (Homo sapiens, UniProt P48039). Description: Agonist activity at MT1 receptor (unknown origin) expressed in HEK293 cells at 0.5 mM by Fluo-8 dye-based calcium assay relative to control. In a few lines: as §1
Test [3] has as its target T2, Melatonin receptor type 1A. The experiment in a line: Agonist activity at MT1 receptor (unknown origin) expressed in HEK293 cells by Fluo-8 dye-based calcium assay.
Test [4] addresses T3, Melatonin receptor type 1B (Homo sapiens, UniProt P49286).
T3 sequence (P49286 whole entry): T1 sequence (whole entry)
The experiment in a line: Agonist activity at MT2 receptor (unknown origin) expressed in HEK293 cells by Fluo-8 dye-based calcium assay.

A word on the pEC50: it is the EC50 on a negative log10 scale, so that one unit is a factor of ten.

pEC50: −log10 of the molar value.

T2 sequence (P48039 whole entry): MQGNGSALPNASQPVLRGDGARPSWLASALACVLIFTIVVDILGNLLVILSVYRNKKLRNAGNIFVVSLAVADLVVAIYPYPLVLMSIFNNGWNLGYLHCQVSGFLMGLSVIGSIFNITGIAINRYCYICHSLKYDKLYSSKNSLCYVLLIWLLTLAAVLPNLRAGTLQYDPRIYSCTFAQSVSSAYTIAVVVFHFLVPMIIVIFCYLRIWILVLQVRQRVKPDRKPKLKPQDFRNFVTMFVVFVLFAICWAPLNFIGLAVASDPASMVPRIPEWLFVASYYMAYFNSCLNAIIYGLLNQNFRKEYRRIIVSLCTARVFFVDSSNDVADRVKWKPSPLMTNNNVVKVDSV

For the molecule `CCOCc1cc(Cc2ccc(O)cc2)ccc1O`, the Activity in test [1] stood at 117%; in test [2] it was 37%.
Take `OC[C@H]1O[C@@H](Oc2ccc(Sc3ccc(O)cc3)cc2)[C@H](O)[C@@H](O)[C@@H]1O`: the Activity was -2.2% in test [1] and -2.3% in test [2].
In the case of `CC(=O)OC[C@H]1O[C@@H](Oc2ccc(Sc3ccc(O[C@@H]4O[C@H](COC(C)=O)[C@@H](OC(C)=O)[C@H](OC(C)=O)[C@H]4OC(C)=O)cc3)cc2)[C@H](OC(C)=O)[C@@H](OC(C)=O)[C@@H]1OC(C)=O`, the Activity in test [1] was -3.6%; in test [2] it was -0.4%.
On to `Oc1ccc(Cc2ccc(O)c(Cc3ccc(O)cc3)c2)cc1`, for which the Activity in test [1] was determined as 134%; in test [2], 46.5%.
As for `Oc1ccc(Cc2ccc(O)c(Cc3ccccc3Cc3ccccc3)c2)cc1`, the Activity in test [1] is -6.7%; in test [2] it was -2.3%.
`Oc1ccc(COCc2ccc(O)c(Cc3ccc(O)cc3)c2)cc1`: the Activity in test [1] worked out at 59.4%; in test [2] it was 25.1%.
The like results for `Oc1ccc(Sc2ccc(O)cc2)cc1` were, in that order, 94.1% and 44.6%.
As for `CCOCc1ccc(O)c(Cc2ccc(O)c(COCC)c2)c1`, the Activity in test [1] is 5.3%; in test [2] it was -11.2%.
In the case of `CN(c1ccc(O)cc1)c1ccc(O)cc1`, the figures for the Activity in test [1] and in test [2] were 44.7% and -9.5%, respectively.
As for `CCOCc1cc(Cc2ccc(O)cc2)c(O)c(Cc2ccc(O)c(Cc3ccc(O)cc3)c2)c1`, the values for the Activity in test [1] and in test [2] were 29.5% and -5.3%, respectively.
With `Oc1ccc(Cc2cc(Oc3ccc(O)cc3)ccc2O)cc1`, the Activity in test [1] was determined as 51.2%; in test [2], 37.1%.
The like results for `CCOCc1ccc(O)c(Cc2ccc(O)cc2)c1` were, in that order, 38.3% and 3.3%.
For the molecule `CCOCc1ccc(O)c(Cc2ccc(O)c(Cc3ccc(O)cc3)c2)c1`, the Activity was -10.4% in test [1] and -5.7% in test [2].
Regarding `Oc1ccc(Cc2cc(Sc3ccc(O)cc3)ccc2O)cc1`, the values for the Activity in test [1] and in test [2] were 48.4% and 31.3%, respectively.
On to `Oc1ccc(Cc2ccc(O)c(Cc3ccccc3)c2)cc1`, for which the Activity in test [1] was -6.6%; in test [2], -8.6%.
As to `Oc1ccc(Oc2ccc(O)cc2)cc1`, the Activity came out at 67.1% in test [1] and 45.9% in test [2].
On the same counts, the results for `CC(=O)OC[C@H]1O[C@@H](Oc2ccc(Sc3ccc(O)cc3)cc2)[C@H](OC(C)=O)[C@@H](OC(C)=O)[C@@H]1OC(C)=O` are 8.5% and 0.3%.
The like results for `Oc1ccc(COc2ccc(Cc3ccc(O)cc3)cc2)cc1` were, in that order, 15.3% and -5.6%.
Turning to `Oc1ccc(Cc2ccc(O)cc2)cc1`, the figures for the Activity in test [1] and in test [2] were 103% and 80.3%, respectively. The pEC50 in test [3] was 3.63; in test [4], 3.61.

The record behind these values is ChEMBL document CHEMBL4387755 (Bioorg Med Chem, 2019).
